# m5-HT2A agonist: mouse Htr2a agonists via beta-arrestin recruitment, primary screen, cell-based, luminescence; CHO-K1 mHTR2A beta-arrestin complementation; percent of 30 µM serotonin response; activation, % at 7.6 µM; 360,000 tested, 0.66% active; AID 624169, 2012;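 active = activation above a run cutoff, the mean activation of all tested compounds plus 3 SD, cut at about 14% in these data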;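 note: 0% = plate median of compound wells and 100% = 30 µM serotonin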
# CHRM1 agonist: human M1 muscarinic receptor agonists, primary screen, Fluo-8 calcium fluorescence, CHO-K1 cells, HTS | activation, % at 3 µM | AID 588814, 2011 | CHO-K1 hM1, agonist mode; 0% DMSO, 100% acetylcholine EC100 | 360,000 tested, 0.33% active;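 active = activation above the run's mean compound activation plus 3 SD, cut at about 16% in these data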;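 note: peak over basal fluorescence ratio within a 140 s kinetic read after compound addition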
# Target sequence (P11229 whole entry, looked up): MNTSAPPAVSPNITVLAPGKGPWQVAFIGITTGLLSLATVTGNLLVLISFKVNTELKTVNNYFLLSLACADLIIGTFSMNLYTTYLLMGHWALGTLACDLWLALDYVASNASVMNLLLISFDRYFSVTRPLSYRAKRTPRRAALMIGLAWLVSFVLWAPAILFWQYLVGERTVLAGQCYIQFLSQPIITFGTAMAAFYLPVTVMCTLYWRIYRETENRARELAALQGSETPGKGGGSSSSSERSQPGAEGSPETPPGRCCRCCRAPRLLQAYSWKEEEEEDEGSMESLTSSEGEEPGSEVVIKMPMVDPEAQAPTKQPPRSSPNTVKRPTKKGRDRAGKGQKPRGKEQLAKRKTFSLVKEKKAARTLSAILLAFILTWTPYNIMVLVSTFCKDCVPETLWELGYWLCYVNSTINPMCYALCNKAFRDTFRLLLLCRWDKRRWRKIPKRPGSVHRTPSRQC
# TAAR1 agonist: human TAAR1 agonists, primary screen, Fluo-8 calcium fluorescence, CHO RD-HGA16 cells. Trace amine-associated receptor 1 (Homo sapiens), Q96RJ0. vehicle wells 0%, saturating PEA agonist 100%. activation, % at 3 µM. 360,000 tested, 0.99% active. AID 624467, 2012;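 active = activation above the mean activation of all test compounds in the run plus 3 SD, cut at about 38% in these data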
#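 System: CHO-derived RD-HGA16 cells with stable Gα16 and human TAAR1. Times: 17-24 h plating, Fluo-8 75 min 37 °C, 30 min RT. Measured by: calcium-sensitive Fluo-8 signal, excitation 470-495, emission 515-575 nm. Read-out basis: % activation relative to PEA EC100 response. Control set: DMSO and PEA EC100. Repeats: no replicates (n 1).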
# CHRM1 PAM: human M1 muscarinic receptor positive allosteric modulators, primary screen, CHO-K1 cells, Fluo-8 calcium fluorescence, 1536-well | Muscarinic acetylcholine receptor M1 (Homo sapiens), P11229 | CHO-K1 hM1, ACh EC20; 0% = ACh EC20, 100% = maximal ACh | activation, % at 3 µM | 360,000 tested, 0.088% active | AID 588819, 2011; in the data active = activation above about 19%, passing the limit was not always enough
# TAAR1 antag: human TAAR1 antagonists, primary screen, Fluo-8 calcium fluorescence, CHO RD-HGA16 cells; Trace amine-associated receptor 1 (Homo sapiens), Q96RJ0; antagonist; inhibition, % at 3 µM; 360,000 tested, 1.5% active;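 active = inhibition above a per-plate cutoff, the mean inhibition of test compounds on that plate plus 3 SD, cut at about 49% in these data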;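 note: 0% = DMSO plus EC80 beta-PEA response and 100% = DMSO alone without agonist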
#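 Material: RD-HGA16 CHO cells with stable hTAAR1 and Gα16; Dosing: single nominal final test compound concentration of 3 µM; Schedule: seeding 17-24 h prior, 75-min 37 °C, 30-min RT dye loading; Detection: kinetic Fluo-8 calcium fluorescence measurement; Measure: % inhibition from peak post-agonist over basal fluorescence ratio; Benchmarks: vehicle and agonist controls.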
# CHRM1 antagonist: human M1 muscarinic receptor antagonists, primary screen, CHO-K1 cells, Fluo-8 calcium fluorescence, 1536-well; CHO-K1 hM1, ACh EC80 antagonist; 360,000 tested, 1.3% active; AID 588852, 2011; inhibition, % at 3 µM;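 active = percent inhibition above its own plate's cutoff, namely the mean of that plate's compound wells plus 3 SD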;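 note: peak over basal fluorescence ratio during 140 s after agonist addition; 0% = ACh EC80 plus DMSO and 100% = DMSO alone without agonist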
# Starred values were filed as active, the others as inactive; . = no result given. Sampled rows, rich in hits. Any-hit rate of the full collection: about 3.9%.
SMILES,m5-HT2A agonist,CHRM1 agonist,TAAR1 agonist,CHRM1 PAM,TAAR1 antag,CHRM1 antagonist
O=C1NC2c3c(Cl)sc(Cl)c3C(=O)C2O1 (stereo not drawn),6.5,5.0,0.0,27.9*,-3.4,-27.8
Cc1ccc2c(c1)C1CN(C)CCC1N2S(=O)(=O)c1cc(C(F)(F)F)ccc1Cl (stereo not drawn),-8.8,4.5,4.0,13.4,-5.3,-3.1
CCOC(=S)SCC(=O)Nc1nc(-c2ccc(Br)cc2)cs1,0.5,-4.2,0.3,3.9,-0.6,32.5*
COc1ccc(NC(=O)CSc2nc3c(c(=O)n2C)SCC3)cc1OC,10.1,-0.5,-1.0,15.9,5.2,-16.5
CS(=O)(=O)Nc1ccc(C(=O)NCc2ccccn2)cc1,2.8,-2.9,5.1,2.8,-11.7,-7.9
O=C(NNS(=O)(=O)c1ccc(Br)cc1)c1csnn1,2.2,-1.1,-0.8,4.8,6.4,9.9
CCN(CC)C(=O)c1cccc(-c2csc(C(O)c3ccc(OC)cc3)n2)c1 (stereo not drawn),-7.2,4.6,8.2,-15.1,27.7,8.5
O=C(Cc1ccc(NC(=O)C2CCCN(C(=O)CCc3ccccc3)C2)cc1)Nc1cccc(C(=O)N2CCCC2)c1 (stereo not drawn),2.2,-8.1,-0.1,-3.6,-13.9,5.8
CCOC(=S)SCC(=O)Nc1nc(-c2ccccc2)cs1,-0.2,-6.2,3.6,5.6,8.6,-7.7
NC(c1ccc(F)c(F)c1)c1nc(-c2ccc3ccccc3c2)cs1 (stereo not drawn),-3.5,-1.4,2.2,-8.5,8.2,15.9
NC(=O)c1c(N)sc2c1CCCC2,0.9,-2.5,2.0,16.2,3.4,-7.0
COc1ccc(NC(=O)c2cc(-c3cccs3)on2)cc1OC,0.4,8.8,42.3*,9.7,13.1,1.3
COc1ccc(CNc2ncnc3sccc23)cc1OC,9.8,3.1,-0.9,-4.1,28.6,-1.2
COc1cccc(-n2c(SCC(=O)O)nnc2-c2cccnc2)c1,-6.8,-4.1,5.2,-15.7,-14.1,22.9*
CC(=O)N(Cc1ccccc1)C1CC(=O)N(Cc2ccccc2)C1=O (stereo not drawn),-0.2,-1.2,1.9,4.2,17.9,-15.8
O=[N+]([O-])c1cc(-c2csc(NCCc3nc4cc(C(F)(F)F)ccc4n3CCCO)n2)ccc1Cl,-3.5,-2.6,0.5,0.1,4.1,-2.5
C[C@H](CO)N1C[C@H](C)[C@@H](CN(C)C(=O)Nc2ccc(C(F)(F)F)cc2)Oc2c(NC(=O)Nc3ccc4c(c3)OCO4)cccc2C1=O,6.8,1.5,7.8,11.4,32.6,-15.5
CCOC(=O)C1CCCN(CCC(=O)Nc2ccc(Br)cc2)C1 (stereo not drawn),-7.7,-3.0,4.0,-12.9,-13.8,20.2
COc1ccc(C(=O)C2CCCN(S(=O)(=O)c3ccc(C(C)=O)cc3)C2)c(C)c1 (stereo not drawn),7.3,4.0,10.0,-18.8,46.7,42.6*
Cc1cc(SCC(=O)c2ccc(O)c(O)c2)n2nc(C)c(-c3ccccc3)c2n1,3.1,2.4,2.0,1.4,-5.3,2.6
Cc1cc(C)c(CN2CCN(C(=O)Cn3cnc(C(=O)Nc4ccc(C)c(C)c4)n3)CC2)c(C)c1,7.0,-0.1,26.9,4.0,56.3*,1.0
COc1ccc(NC(=O)N(C)C[C@H]2OCCCC[C@@H](C)Oc3ccc(NC(=O)c4ccccc4)cc3C(=O)N([C@H](C)CO)C[C@@H]2C)cc1,0.7,-8.3,1.5,-2.5,3.0,-0.8
CNC(=O)C[C@@H]1C(=O)N(c2ccc(Br)cc2)CC1(C)C,2.1,-3.9,3.6,7.8,-21.1,-20.2
CCCCNc1c(-c2ccc(OC)c(SC3CCCCC3)c2)nc2ccc(C)cn12,11.4,0.6,25.9,-15.7,85.2*,48.8*
CN1c2ccsc2/C(=N/Nc2ccc(F)cc2)CS1(=O)=O,-5.0,-6.9,43.6*,9.5,29.4,1.0
SMILES,m5-HT2A agonist,CHRM1 agonist,TAAR1 agonist,CHRM1 PAM,TAAR1 antag,CHRM1 antagonist
O=C1Nc2ccccc2C(=O)N2[C@H](c3ccc(F)cc3)[C@@H]3C(=O)N(Cc4ccccc4)C(=O)[C@@H]3[C@H]12,6.6,36.4*,15.8,8.0,5.0,16.1
CCc1ccc(N(C(=O)c2csnn2)C(C(=O)NC(C)(C)CC)c2cccnc2)cc1 (stereo not drawn),2.1,-3.4,1.1,9.1,-4.1,-5.3
NC(=O)CC(NC(=O)c1ccccc1)c1ccc(NCCN2CCCCC2)c([N+](=O)[O-])c1 (stereo not drawn),2.4,-3.2,2.0,6.4,-8.8,1.8
Cc1ccc2[nH]c(=O)c(C(c3nnnn3CC3CCCO3)N3CCc4ccccc4C3)cc2c1 (stereo not drawn),0.8,-3.7,26.6,8.7,0.2,-1.8
COc1ccc(-c2cc(NC=O)c3ncc(-c4cccc(OC)c4)n3c2)cc1,-8.5,2.2,9.2,-3.0,59.2*,11.5
O=C(OCCOCCN=C1NS(=O)(=O)c2ccccc21)c1ccccc1,-0.5,-0.2,6.4,12.3,-16.9,-14.9
CC(=C/c1ccccc1)/C=N/n1c(-c2ccncc2)n[nH]c1=S,-1.7,29.6*,24.5,4.9,-16.0,-0.5
CCCN1C2CCCC1CC(NC(=O)c1ccccc1Br)C2 (stereo not drawn),5.0,-8.7,0.9,-20.9,-15.6,47.0*
COc1cc2c(cc1OC)C(C1(O)CCCCC1)NCC2 (stereo not drawn),7.6,0.2,-0.6,13.0,-0.8,-15.1
CC(C)NC(=O)CN1CCN(Cc2nc(C(c3ccccc3)c3ccccc3)no2)CC1,-0.1,-5.3,9.1,-28.4,2.2,51.7*
CN(C)c1ccc(CN2CCCCCC2)cc1,2.8,-5.5,15.5,-3.3,-17.2,45.4*
COCCCn1c(N)c(-c2nc3ccccc3n2C)c2nc3ccccc3nc21,0.5,4.2,22.5,-11.6,49.2*,28.1*
O=C(O)c1ccc2c(=O)n(-c3ccc(F)cc3)c(=S)[nH]c2c1,3.8,-0.8,1.9,22.7,-6.7,38.4*
COc1ccc(C(=O)NC2CCSc3ccccc32)cc1 (stereo not drawn),-1.0,-3.1,-1.7,14.1,-3.6,-15.1
